From ChEMBL document CHEMBL4261491, “Synthesis and synergistic antifungal effects of monoketone derivatives of curcumin against fluconazole-resistant Candida spp” (Medchemcomm, 2017)
Converted amounts (≈) assume the structure as drawn. The source made the active and inactive calls. No cut-off for these calls is given here.

What was measured:
Pichia kudriavzevii [1] = assay: Antifungal activity against fluconazole-resistant Candida krusei clinical isolate 2159 by broth microdilution method; format: functional
Procedure, shortened: (§1)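 Broth microdilution per CLSI/NCCLS M27-A2 against FLC-resistant clinical isolates. MIC80 read for each compound alone and with fluconazole at 8.0 μg ml–1. C. albicans ATCC 90028 served as quality control. Curcumin was the positive control.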

Candida albicans [2] = assay: Antifungal activity against fluconazole-resistant Candida albicans clinical isolate 103 by broth microdilution method; format: functional; procedure, shortened: as §1
Candida tropicalis [3] = assay: Antifungal activity against fluconazole-resistant Candida tropicalis clinical isolate 087 by broth microdilution method; format: functional; procedure, shortened: as §1
Candida tropicalis [4] = assay: Antifungal activity against fluconazole-resistant Candida tropicalis clinical isolate 087 at 1 ug/ml after 16 hrs by turbidity method; format: functional, organism-based
Procedure, shortened: (§2)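 C. tropicalis 087 at 10^4 CFU ml–1 in RPMI 1640 in glass tubes. Compound (0–128 μg ml–1) and fluconazole (0–2 μg ml–1) were added alone or in combination. Tubes were shaken at 200 rpm at 30 °C for 16 h, and turbidity was inspected visually and photographed.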

Candida tropicalis [5] = assay: Antifungal activity against fluconazole-resistant Candida tropicalis clinical isolate 087 assessed as fungal growth inhibition at 0.5 ug/ml after 48 hrs; format: functional, organism-based
Procedure, shortened: (§3)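 C. tropicalis 087 was grown in RPMI 1640 at 30 °C for 48 h with fluconazole (0.25, 0.5, 1 μg ml–1) or compound (64, 128 μg ml–1), alone or combined. OD630 was read every 8 h to build growth curves. Three independent experiments, means ± SD.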

Candida tropicalis [6] = assay: Antifungal activity against fluconazole-resistant Candida tropicalis clinical isolate 087 assessed as fungus with permeabilized membrane at 2 ug/ml after 12 hrs by propidium iodide staining-based flow cytometry (reference value: 7.22%); format: functional
Candida albicans [7] = assay: Antifungal activity against fluconazole-resistant Candida albicans clinical isolate 103 in presence of 8 ug/ml fluconazole by broth microdilution method; format: functional; procedure, shortened: as §1
Candida tropicalis [8] = assay: Antifungal activity against fluconazole-resistant Candida tropicalis clinical isolate 087 in presence of 8 ug/ml fluconazole by broth microdilution method; format: functional; procedure, shortened: as §1
Pichia kudriavzevii [9] = assay: Antifungal activity against fluconazole-resistant Candida krusei clinical isolate 2159 in presence of 8 ug/ml fluconazole by broth microdilution method; format: functional; procedure, shortened: as §1
Candida tropicalis [10] = assay: Antifungal activity against fluconazole-resistant Candida tropicalis clinical isolate 087 at 64 ug/ml after 16 hrs by turbidity method; format: functional, organism-based; procedure, shortened: as §2
Candida tropicalis [11] = assay: Synergistic antifungal activity against fluconazole-resistant Candida tropicalis clinical isolate 087 at 4 ug/ml after 16 hrs in presence of fluconazole by turbidity method; format: functional, organism-based; procedure, shortened: as §2
Candida tropicalis [12] = assay: Antifungal activity against fluconazole-resistant Candida tropicalis clinical isolate 087 assessed as fungal growth inhibition at 64 ug/ml after 48 hrs; format: functional, organism-based; procedure, shortened: as §3
Candida tropicalis [13] = assay: Fungicidal activity against fluconazole-resistant Candida tropicalis clinical isolate 087 at 128 ug/ml after 48 hrs; format: functional, organism-based; procedure, shortened: as §3
Candida tropicalis [14] = assay: Antifungal activity against fluconazole-resistant Candida tropicalis clinical isolate 087 assessed as apoptosis at 128 ug/ml after 48 hrs; format: functional, organism-based
Candida tropicalis [15] = assay: Synergistic fungicidal activity against fluconazole-resistant Candida tropicalis clinical isolate 087 at 64 to 128 ug/ml after 48 hrs in presence of 1 ug/ml fluconazole; format: functional, organism-based; procedure, shortened: as §3
Candida tropicalis [16] = assay: Antifungal activity against fluconazole-resistant Candida tropicalis clinical isolate 087 assessed as fungus with permeabilized membrane at 32 ug/ml after 12 hrs by propidium iodide staining-based flow cytometry (reference value: 7.22%); format: functional
Candida tropicalis [17] = assay: Synergistic antifungal activity against fluconazole-resistant Candida tropicalis clinical isolate 087 assessed as fungus with permeabilized membrane at 32 ug/ml after 12 hrs in presence of 2 ug/ml fluconazole by propidium iodide staining-based flow cytometry (reference value: 7.22%); format: functional
[18] = Cytotoxicity against HUVEC assessed as cell viability at 32 ug/ml after 24 hrs by MTT assay relative to control; format: cell-based; conditions: human, HUVEC cells; read-out: Activity
Procedure, shortened: (§4)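 HUVECs grown in DMEM with 10% FCS and 100 μg ml–1 streptomycin, 5% CO2, 37 °C. Cells exposed to compounds at 16 and 32 μg ml–1 for 24 h, then incubated with MTT solution (5 mg ml–1) for 3 h. Optical density read at 570 nm. Viability expressed as percentage relative to drug-free control.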

[19] = Cytotoxicity against HUVEC assessed as cell viability at 16 ug/ml after 24 hrs by MTT assay relative to control; format: cell-based; conditions: human, HUVEC cells; read-out: Activity; procedure, shortened: as §4

OC(Cn1cncn1)(Cn1cncn1)c1ccc(F)cc1F [FLUCONAZOLE]
MIC80 (Pichia kudriavzevii [1]): 128 µg/mL (≈ 418 µM) | MIC80 (Candida albicans [2]): 128 µg/mL (≈ 418 µM) | MIC80 (Candida tropicalis [3]): 128 µg/mL (≈ 418 µM) | Activity (Candida tropicalis [4]): inactive | growth inhibition (GI) (Candida tropicalis [5]): Active | Activity (Candida tropicalis [6]): 37.27%

O=C(/C=C/c1ccc(O)c(O)c1)/C=C/c1ccc(O)c(O)c1
MIC80 (Pichia kudriavzevii [1]): 64 µg/mL (≈ 215 µM) | MIC80 (Candida albicans [2]): 64 µg/mL (≈ 215 µM) | MIC80 (Candida tropicalis [3]): 64 µg/mL (≈ 215 µM) | fractional inhibitory concentration index (FICI) (Candida albicans [7]): 0.125 | MIC80 (Candida albicans [7]; Candida albicans, isolate 103): 4 µg/mL | fractional inhibitory concentration index (FICI) (Candida tropicalis [8]): 0.125 | MIC80 (Candida tropicalis [8]; Candida tropicalis, isolate 087): 4 µg/mL | fractional inhibitory concentration index (FICI) (Pichia kudriavzevii [9]): 0.188 | MIC80 (Pichia kudriavzevii [9]; Pichia kudriavzevii, isolate 2159): 8 µg/mL | Activity (Candida tropicalis [10]): Active | Activity (Candida tropicalis [11]): Active | growth inhibition (GI) (Candida tropicalis [12]): Active | Activity (Candida tropicalis [13]): Active | Activity (Candida tropicalis [14]): Active | Activity (Candida tropicalis [15]): Active | Activity (Candida tropicalis [16]): 20.92% | Activity (Candida tropicalis [17]): 72.79% | viability at 24 h, 32 ug/ml [18]: 75% | viability at 24 h, 16 ug/ml [19]: 91%
